Reference: ChEMBL document CHEMBL4689842, “EUbOPEN Chemogenomics Library wave 1” (2021)

Test system: HEK-293T
Assay: Multiplex assay against HEK293T;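 as to Population Tubulin-Different-Phenotype (%): share of the cells with healthy nuclei that show this phenotype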
Assay type: toxicity, cell-based
Settings: human
How it was run: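 Values for tubulin, mitochondrial-mass and membrane-permeability phenotypes are per cents of cells with healthy nuclei. These cells were identified by CellPathfinder machine-learning gating of live cells that had been stained at seeding with Hoechst33342, BioTracker Green Microtubule Cytoskeleton Dye, MitoTracker Red and Annexin V Alexa Fluor 680 and imaged on a CQ1 microscope at 37°C and 5% CO2 after compound addition. The gating first set Hoechst high-intensity objects apart from normal cells, then split normal cells into healthy, pyknosed or fragmented nuclei, and pyknosed cells into mitotic or apoptotic.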

[1] = 12 h, 1 µM, compound concentration 1 uM, replicate 1
[2] = 12 h, 1 µM, compound concentration 1 uM, replicate 2
[3] = 12 h, 10 µM, compound concentration 10 uM, replicate 1
[4] = 12 h, 10 µM, compound concentration 10 uM, replicate 2
[5] = 24 h, 1 µM, compound concentration 1 uM, replicate 1
[6] = 24 h, 1 µM, compound concentration 1 uM, replicate 2
[7] = 24 h, 10 µM, compound concentration 10 uM, replicate 1
[8] = 24 h, 10 µM, compound concentration 10 uM, replicate 2
[9] = 48 h, 1 µM, compound concentration 1 uM, replicate 1
[10] = 48 h, 1 µM, compound concentration 1 uM, replicate 2
[11] = 48 h, 10 µM, compound concentration 10 uM, replicate 1
[12] = 48 h, 10 µM, compound concentration 10 uM, replicate 2

SMILES: CNc1oc(-c2cccc3ccccc23)nc1C#N
- Population Apoptotic (%) [1]: 59%
- Population Fragmented Nuclei (%) [1]: 14%
- Population Healthy Nuclei (%) [1]: 60%
- Population Hoechst High Intensity Objects (%) [1]: 30%
- Population Membrane Permeable-Phenotype (%) [1]: 3%
- Population Mitochondria Different-Phenotype (%) [1]: 62%
- Population Mitotic Cells (%) [1]: 40%
- Population Normal (%) [1]: 69%
- Population Pyknosed Nuclei (%) [1]: 25%
- Population Tubulin-Different-Phenotype (%) [1]: 31%
- Total Cell Count [1]: 276
- Population Apoptotic (%) [2]: 14%
- Population Fragmented Nuclei (%) [2]: 8%
- Population Healthy Nuclei (%) [2]: 61%
- Population Hoechst High Intensity Objects (%) [2]: 11%
- Population Membrane Permeable-Phenotype (%) [2]: 8%
- Population Mitochondria Different-Phenotype (%) [2]: 16%
- Population Mitotic Cells (%) [2]: 85%
- Population Normal (%) [2]: 88%
- Population Pyknosed Nuclei (%) [2]: 29%
- Population Tubulin-Different-Phenotype (%) [2]: 12%
- Total Cell Count [2]: 270
- Population Apoptotic (%) [3]: 41%
- Population Fragmented Nuclei (%) [3]: 83%
- Population Healthy Nuclei (%) [3]: 15%
- Population Hoechst High Intensity Objects (%) [3]: 41%
- Population Membrane Permeable-Phenotype (%) [3]: 0%
- Population Mitochondria Different-Phenotype (%) [3]: 1%
- Population Mitotic Cells (%) [3]: 58%
- Population Normal (%) [3]: 58%
- Population Pyknosed Nuclei (%) [3]: 1%
- Population Tubulin-Different-Phenotype (%) [3]: 0%
- Total Cell Count [3]: 2858
- Population Apoptotic (%) [4]: 25%
- Population Fragmented Nuclei (%) [4]: 86%
- Population Healthy Nuclei (%) [4]: 12%
- Population Hoechst High Intensity Objects (%) [4]: 47%
- Population Membrane Permeable-Phenotype (%) [4]: 4%
- Population Mitochondria Different-Phenotype (%) [4]: 2%
- Population Mitotic Cells (%) [4]: 75%
- Population Normal (%) [4]: 52%
- Population Pyknosed Nuclei (%) [4]: 0%
- Population Tubulin-Different-Phenotype (%) [4]: 1%
- Total Cell Count [4]: 2861
- Population Apoptotic (%) [5]: 38%
- Population Fragmented Nuclei (%) [5]: 17%
- Population Healthy Nuclei (%) [5]: 64%
- Population Hoechst High Intensity Objects (%) [5]: 29%
- Population Membrane Permeable-Phenotype (%) [5]: 6%
- Population Mitochondria Different-Phenotype (%) [5]: 41%
- Population Mitotic Cells (%) [5]: 61%
- Population Normal (%) [5]: 70%
- Population Pyknosed Nuclei (%) [5]: 17%
- Population Tubulin-Different-Phenotype (%) [5]: 25%
- Total Cell Count [5]: 325
- Population Apoptotic (%) [6]: 32%
- Population Fragmented Nuclei (%) [6]: 6%
- Population Healthy Nuclei (%) [6]: 79%
- Population Hoechst High Intensity Objects (%) [6]: 14%
- Population Membrane Permeable-Phenotype (%) [6]: 15%
- Population Mitochondria Different-Phenotype (%) [6]: 8%
- Population Mitotic Cells (%) [6]: 67%
- Population Normal (%) [6]: 85%
- Population Pyknosed Nuclei (%) [6]: 13%
- Population Tubulin-Different-Phenotype (%) [6]: 26%
- Total Cell Count [6]: 316
- Population Apoptotic (%) [7]: 15%
- Population Fragmented Nuclei (%) [7]: 83%
- Population Healthy Nuclei (%) [7]: 15%
- Population Hoechst High Intensity Objects (%) [7]: 40%
- Population Membrane Permeable-Phenotype (%) [7]: 0%
- Population Mitotic Cells (%) [7]: 84%
- Population Normal (%) [7]: 59%
- Population Pyknosed Nuclei (%) [7]: 0%
- Population Tubulin-Different-Phenotype (%) [7]: 0%
- Total Cell Count [7]: 2556
- Population Apoptotic (%) [8]: 13%
- Population Fragmented Nuclei (%) [8]: 88%
- Population Healthy Nuclei (%) [8]: 10%
- Population Hoechst High Intensity Objects (%) [8]: 48%
- Population Membrane Permeable-Phenotype (%) [8]: 4%
- Population Mitochondria Different-Phenotype (%) [8]: 1%
- Population Mitotic Cells (%) [8]: 86%
- Population Normal (%) [8]: 51%
- Population Pyknosed Nuclei (%) [8]: 1%
- Population Tubulin-Different-Phenotype (%) [8]: 3%
- Total Cell Count [8]: 2734
- Population Apoptotic (%) [9]: 39%
- Population Fragmented Nuclei (%) [9]: 14%
- Population Healthy Nuclei (%) [9]: 78%
- Population Hoechst High Intensity Objects (%) [9]: 32%
- Population Membrane Permeable-Phenotype (%) [9]: 2%
- Population Mitochondria Different-Phenotype (%) [9]: 17%
- Population Mitotic Cells (%) [9]: 60%
- Population Normal (%) [9]: 67%
- Population Pyknosed Nuclei (%) [9]: 7%
- Population Tubulin-Different-Phenotype (%) [9]: 17%
- Total Cell Count [9]: 470
- Population Apoptotic (%) [10]: 18%
- Population Fragmented Nuclei (%) [10]: 8%
- Population Healthy Nuclei (%) [10]: 84%
- Population Hoechst High Intensity Objects (%) [10]: 14%
- Population Membrane Permeable-Phenotype (%) [10]: 7%
- Population Mitochondria Different-Phenotype (%) [10]: 3%
- Population Mitotic Cells (%) [10]: 81%
- Population Normal (%) [10]: 85%
- Population Pyknosed Nuclei (%) [10]: 6%
- Population Tubulin-Different-Phenotype (%) [10]: 14%
- Total Cell Count [10]: 536
- Population Apoptotic (%) [11]: 15%
- Population Fragmented Nuclei (%) [11]: 82%
- Population Healthy Nuclei (%) [11]: 16%
- Population Hoechst High Intensity Objects (%) [11]: 43%
- Population Membrane Permeable-Phenotype (%) [11]: 0%
- Population Mitochondria Different-Phenotype (%) [11]: 0%
- Population Mitotic Cells (%) [11]: 85%
- Population Normal (%) [11]: 56%
- Population Pyknosed Nuclei (%) [11]: 1%
- Population Tubulin-Different-Phenotype (%) [11]: 0%
- Total Cell Count [11]: 2084
- Population Apoptotic (%) [12]: 16%
- Population Fragmented Nuclei (%) [12]: 84%
- Population Healthy Nuclei (%) [12]: 14%
- Population Hoechst High Intensity Objects (%) [12]: 52%
- Population Membrane Permeable-Phenotype (%) [12]: 1%
- Population Mitotic Cells (%) [12]: 83%
- Population Normal (%) [12]: 47%
- Population Tubulin-Different-Phenotype (%) [12]: 1%
- Total Cell Count [12]: 2135

SMILES: N#Cc1cnc(Nc2cc(NC[C@H]3CNCCO3)c(C(F)(F)F)cn2)cn1 [SRA-737]
- Population Apoptotic (%) [1]: 16%
- Population Fragmented Nuclei (%) [1]: 13%
- Population Healthy Nuclei (%) [1]: 66%
- Population Hoechst High Intensity Objects (%) [1]: 13%
- Population Membrane Permeable-Phenotype (%) [1]: 3%
- Population Mitochondria Different-Phenotype (%) [1]: 3%
- Population Mitotic Cells (%) [1]: 83%
- Population Normal (%) [1]: 86%
- Population Pyknosed Nuclei (%) [1]: 19%
- Population Tubulin-Different-Phenotype (%) [1]: 3%
- Total Cell Count [1]: 617
- Population Apoptotic (%) [2]: 12%
- Population Fragmented Nuclei (%) [2]: 11%
- Population Healthy Nuclei (%) [2]: 84%
- Population Hoechst High Intensity Objects (%) [2]: 2%
- Population Membrane Permeable-Phenotype (%) [2]: 2%
- Population Mitochondria Different-Phenotype (%) [2]: 7%
- Population Mitotic Cells (%) [2]: 87%
- Population Normal (%) [2]: 97%
- Population Pyknosed Nuclei (%) [2]: 3%
- Population Tubulin-Different-Phenotype (%) [2]: 5%
- Total Cell Count [2]: 2034
- Population Apoptotic (%) [3]: 20%
- Population Fragmented Nuclei (%) [3]: 10%
- Population Healthy Nuclei (%) [3]: 69%
- Population Hoechst High Intensity Objects (%) [3]: 14%
- Population Mitochondria Different-Phenotype (%) [3]: 6%
- Population Mitotic Cells (%) [3]: 79%
- Population Normal (%) [3]: 85%
- Population Pyknosed Nuclei (%) [3]: 20%
- Population Tubulin-Different-Phenotype (%) [3]: 5%
- Total Cell Count [3]: 721
- Population Apoptotic (%) [4]: 13%
- Population Fragmented Nuclei (%) [4]: 6%
- Population Healthy Nuclei (%) [4]: 85%
- Population Hoechst High Intensity Objects (%) [4]: 3%
- Population Membrane Permeable-Phenotype (%) [4]: 2%
- Population Mitochondria Different-Phenotype (%) [4]: 16%
- Population Mitotic Cells (%) [4]: 86%
- Population Normal (%) [4]: 96%
- Population Pyknosed Nuclei (%) [4]: 8%
- Population Tubulin-Different-Phenotype (%) [4]: 16%
- Total Cell Count [4]: 1376
- Population Apoptotic (%) [5]: 9%
- Population Fragmented Nuclei (%) [5]: 10%
- Population Healthy Nuclei (%) [5]: 77%
- Population Hoechst High Intensity Objects (%) [5]: 7%
- Population Membrane Permeable-Phenotype (%) [5]: 5%
- Population Mitochondria Different-Phenotype (%) [5]: 2%
- Population Mitotic Cells (%) [5]: 90%
- Population Normal (%) [5]: 92%
- Population Pyknosed Nuclei (%) [5]: 11%
- Population Tubulin-Different-Phenotype (%) [5]: 4%
- Total Cell Count [5]: 740
- Population Apoptotic (%) [6]: 5%
- Population Fragmented Nuclei (%) [6]: 34%
- Population Healthy Nuclei (%) [6]: 63%
- Population Hoechst High Intensity Objects (%) [6]: 4%
- Population Membrane Permeable-Phenotype (%) [6]: 8%
- Population Mitochondria Different-Phenotype (%) [6]: 1%
- Population Mitotic Cells (%) [6]: 94%
- Population Normal (%) [6]: 95%
- Population Pyknosed Nuclei (%) [6]: 2%
- Population Tubulin-Different-Phenotype (%) [6]: 10%
- Total Cell Count [6]: 3420
- Population Apoptotic (%) [7]: 25%
- Population Fragmented Nuclei (%) [7]: 10%
- Population Healthy Nuclei (%) [7]: 70%
- Population Hoechst High Intensity Objects (%) [7]: 10%
- Population Membrane Permeable-Phenotype (%) [7]: 4%
- Population Mitochondria Different-Phenotype (%) [7]: 6%
- Population Mitotic Cells (%) [7]: 75%
- Population Normal (%) [7]: 89%
- Population Pyknosed Nuclei (%) [7]: 18%
- Population Tubulin-Different-Phenotype (%) [7]: 15%
- Total Cell Count [7]: 729
- Population Apoptotic (%) [8]: 21%
- Population Fragmented Nuclei (%) [8]: 12%
- Population Healthy Nuclei (%) [8]: 64%
- Population Hoechst High Intensity Objects (%) [8]: 8%
- Population Membrane Permeable-Phenotype (%) [8]: 7%
- Population Mitochondria Different-Phenotype (%) [8]: 17%
- Population Mitotic Cells (%) [8]: 78%
- Population Normal (%) [8]: 91%
- Population Pyknosed Nuclei (%) [8]: 22%
- Population Tubulin-Different-Phenotype (%) [8]: 44%
- Total Cell Count [8]: 1254
